A selection: hits, their analogues and other compounds. The true share with any hit is near 1.4%.
Rin1-Abl PPI inh = inhibitors of Rin1-Abl protein binding, primary screen, biochemical, TR-FRET; 360,000 tested, 0.4% active; AID 588664, 2011; inhibition, % at 7.35 µM; in the data active = inhibition above about 5%, passing the limit was not always enough
UCH37 DUB inh = inhibitors of human UCH37 deubiquitinase, primary screen, biochemical, Ub-AMC cleavage, fluorescence | Ubiquitin carboxyl-terminal hydrolase isozyme L5 (Homo sapiens), Q9Y5K5 | purified proteasome/UCH37 | inhibition, % (concentration not given with the values) | 330,000 tested, 0.33% active;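 active = mean inhibition over replicate wells above about 20%, limit read from the data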;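 note: 0% = compound-free wells with enzyme and 100% = wells lacking proteasome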
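Material: Human UCH37 enzyme supplied as purified proteasome complex | Schedule: 30 min preincubation with enzyme, 25 min cleavage at room temperature | Detection: AMC fluorescence 355/460 nm | Measure: % inhibition of Ub-AMC cleavage fluorescence | Controls: Wells without proteasome as full block, compound-free enzyme plus substrate as uninhibited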
ATG4B inh = ATG4B protease inhibitors, primary screen, biochemical, fluorescence, uHTS; Cysteine protease ATG4B (Homo sapiens), Q9Y4P1; ATG4B cleavage of LC3-PLA2, NBD-HPC fluorescence, 1 h; inhibition, % at 8.33 µM; 340,000 tested, 0.51% active; AID 504462, 2011; in the data active = inhibition above about 40%
TbMetRS inhib = T. brucei MetRS inhibitors, primary screen, biochemical, luminescence; methionyl-tRNA synthetase (Trypanosoma brucei brucei); purified T. brucei MetRS, ATP depletion, Kinase-Glo luminescence; inhibition, % at 11.9 µM; 360,000 tested, 0.4% active; AID 624268, 2012;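 active = inhibition above a per-plate cutoff of the control wells' mean inhibition plus 3 SD, cut at about 5.5% in these data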;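 note: 0% = DMSO wells median and 100% = median of wells with control inhibitor compound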
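technique = Kinase-Glo luminescence, ATP depletion format | system = purified MetRS (methionyl-tRNA synthetase) enzyme from Trypanosoma brucei | timing = 15 min preincubation, 2 h reaction, all 25 °C | evaluation = percent inhibition versus plate control medians | dosing = single dose, 11.9 µM final nominal, 0.9% final DMSO | also added = substrates ATP, L-methionine and bulk Escherichia coli tRNA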
Rin1-Abl confirm = Rin1-Abl binding inhibitor retest, confirmation, biochemical, TR-FRET. purified proteins. shares compounds with Rin1-Abl PPI inh. 1,300 tested, 49% active. AID 602124, 2011. inhibition, % at 7.35 µM
GFP quench = GFP fluorescence inhibitors and quenchers, artefact control for Rin1-Abl interaction inhibitor project, biochemical | inhibitors/quenchers counterscreen | inhibition, % at 6.75 µM | AID 602125, 2011 | shares compounds with Rin1-Abl PPI inh | 1,300 tested, 8.5% active;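 note: ABL1-eGFP fusion protein alone without its partner RIN1-SBP; 0% = protein with vehicle and 100% = wells lacking protein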
GFP quench DR = GFP fluorescence inhibitors and quenchers, dose response, artefact control for Rin1-Abl interaction inhibitor project, biochemical; shares compounds with Rin1-Abl PPI inh; GFP fluorescence interference/quenching counterscreen; IC50, µM; 230 tested, under 10 active; call rule not given here;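 note: ABL1-eGFP fusion protein alone without its RIN1 binding partner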
* hit, by the source's call; / = no result shown. Cut-off read from the data, not from the text of the source, unless noted: active = inhibition above about 6.5%; inactive = the rest.

SMILES | Rin1-Abl PPI inh | UCH37 DUB inh | ATG4B inh | TbMetRS inhib | Rin1-Abl confirm | GFP quench | others
Cc1ccc(Oc2nnc(-c3cccs3)c3ccccc23)cc1C | 6.0* | 2 | 14 | 0 | 2 | 0
Cc1nn(CC(=O)Nc2ccc3c(c2)nc2n3CCOC2)c(=O)c2ccccc12 | 10* | 3 | -1 | 0 | -1 | 1
CC(=NNc1ccc(C(=O)O)cc1)c1ccc(Br)cc1 | / | 16 | / | / | / | /
CC(C)(C)C(=O)c1cnc(Nc2ccccc2Cl)s1 | -2 | -2 | 19 | -1 | / | /
COc1ccc(CC(=O)Oc2ccc(C)cc2Br)cc1OC | 41* | 1 | 1 | -1 | 51* | -2 | GFP quench DR=>68
Cc1ccccc1C(=O)NNC(=O)Cc1ccccc1 | 9.3* | 2 | 1 | -1 | -1 | 1
Cc1ccc2c(c1)sc(C)[n+]2CCCS(=O)(=O)[O-] | 0 | 0 | 5 | -1 | / | /
CC1(C2CC2)NC(=O)N(CC(=O)N2CCN(c3cccc(C(F)(F)F)c3)CC2)C1=O (stereo not given) | 8.6* | 1 | -12 | 0 | -2 | 1
O=c1c2cc(O)c(O)cc2oc2cc(O)c(C3OC(CO)C(O)C(O)C3O)c(O)c12 (stereo not given) | 29* | 16 | -2 | 0 | 30* | 8.4*
Cc1cccc(C)c1NC(=O)COC(=O)c1ccc2[nH]c3c(c2c1)CCCC3 | -2 | 2 | 4 | -1 | / | /
Cc1ccc(CNC(=O)CSc2nc(=O)n3ccccc3n2)cc1 | 2 | 8 | 15 | 0 | / | /
CCCC(=O)Nc1ccc(N2CCN(C(=O)c3cc4ccccc4o3)CC2)cc1 | 11* | 1 | -2 | 0 | 8.1* | 1
Cc1c(NC(=O)C(CC(=O)O)NCc2ccco2)c(=O)n(-c2ccccc2)n1C (stereo not given) | -3 | -2 | -5 | 0 | / | /
Nc1nc(N2CCN(C(=O)c3ccco3)CC2)nc2ccccc12 | 8.7* | -213 | -15 | 0 | 3 | 0
CC(C)CNC1=CC(=O)CC(c2ccco2)C1 (stereo not given) | 5.9* | 3 | 2 | -1 | 0 | 4
O=C(Cc1ccccc1)Nc1nnc(-c2cccs2)s1 | 9.4* | -68 | -5 | -1 | 5 | 0
CN1C(=O)C(Cl)(Cl)C(=O)c2ccccc21 | 18* | -103 | -4 | 0 | 11* | 2
Cn1cc(SCC(=O)Nc2nc3ccccc3s2)c2ccccc21 | 7.0* | 0 | -24 | -2 | -2 | 2
CC(=O)c1nn(-c2ccccc2)cc1C(=O)c1ccc(C)cc1 | 1 | 7 | 6 | -1 | / | /
CCOc1ccccc1C=NNc1nc(C)cc(=O)[nH]1 | / | 7 | / | / | / | /
CCCCOc1ccc(C(C)NC(=O)CCS(=O)(=O)Cc2ccc(C)cc2)cc1 (stereo not given) | 4.4* | 1 | 22 | 0 | -7 | 0
CC1=NN(c2ccccc2)C(=O)/C1=C/c1cccc(C)c1 | 9.4* | / | 12 | 2 | 1 | 2
O=C(Nc1ccc2c(c1)OCO2)c1ccc[n+]([O-])c1 | 5.0* | 0 | -3 | 0 | 2 | -2
COc1ccc(CCC(C)NCc2ccc(Cl)c(Cl)c2)cc1 (stereo not given) | 1 | 4 | 1 | 0 | / | /
COC(=O)c1ccc(CNC(=O)N2CCN(S(=O)(=O)c3ccc(C)cc3)CC2)cc1 | 1 | -2 | -14 | 0 | / | /
SMILES | Rin1-Abl PPI inh | UCH37 DUB inh | ATG4B inh | TbMetRS inhib | Rin1-Abl confirm | GFP quench | others
CCOC(=O)CN(C(=O)CSc1nnc2c(n1)[nH]c1ccccc12)c1ccccc1 | -2 | 5 | -9 | 1 | / | /
CC1CCCN(C(=O)C2CCN(S(=O)(=O)c3ccc4c(c3)CC(C)N4C(=O)C3CC3)CC2)C1 (stereo not given) | 15* | 4 | 21 | 0 | 0 | -3
Cc1noc(C)c1NC(=O)NC(c1ccccc1)c1ccccc1 | 6.3* | 6 | 8 | -2 | 1 | 0
CN(CCc1ccccc1)C(=O)c1ccc(NC(=O)Cc2ccc(NC(=O)C3CCN(C(=O)C4CCCCC4)CC3)cc2)cc1 | 31* | 5 | -14 | 0 | 30* | 1 | GFP quench DR=>68
COc1ccc(N(C(C)C(=O)NN=Cc2ccc(OC)c(OC)c2)S(C)(=O)=O)cc1 (stereo not given) | / | 4 | / | / | / | /
CC(=O)NCC1(c2ccccc2)CCN(CCCC(=O)c2ccc(F)cc2)CC1 | 14* | / | / | 0 | 15* | -1
O=C(c1ccc(Cl)c(Cl)c1)N1CCC(=O)N(C(COCc2ccccc2)Cc2ccccc2)CC1 (stereo not given) | 9.5* | 4 | 2 | 0 | 15* | 0
S=C(NCc1ccncc1)Nc1ccc(Cl)c(Cl)c1 | -2 | 1 | 17 | 2 | / | /
CCN(CC)c1ccc(S(=O)(=O)N2CCOCC2)cc1NC(=O)C1CC1 | 9.4* | 4 | -3 | 0 | -2 | -1
C/C(N)=C(/C#N)C(=O)CSc1cc(C)c2ccccc2n1 | 5 | 1 | -5 | 0 | / | /
C=CCn1c(COc2ccccc2F)nnc1SCC(=O)Nc1cc2oc3ccccc3c2cc1OC | 3 | 1 | -9 | 0 | / | /
COc1ccc(C(=O)NCCCCNC(=O)c2ccc(OC)c(OC)c2)cc1OC | 1 | 4 | 1 | 0 | / | /
Cc1ccc(NC(=O)CN2CCCCCC2)c(Br)c1 | 10* | 2 | 5 | 0 | -3 | -1
CN(Cc1ccccc1)C(=O)c1cc2cc(F)ccc2[nH]1 | -1 | 0 | 5 | 3 | / | /
CC1OC(Oc2c(-c3cc(O)c(O)c(O)c3)oc3cc(O)cc(O)c3c2=O)C(O)C(O)C1O (stereo not given) | 42* | 11 | -22 | 0 | 45* | 15*
Oc1ccc(/C=N/Nc2ccnc3cc(Cl)ccc23)c(O)c1O | 24* | / | 2 | 3 | 26* | 7.5*
COc1cc(C2CC(=O)NC3=C2C(=O)CC(C)(C)C3)cc(OC)c1O (stereo not given) | 0 | 1 | 3 | -2 | / | /
COc1ccccc1CC1CC(=O)N(c2ccccc2)C1=O (stereo not given) | -5 | 3 | 3 | 0 | / | /
CC(C)=CCC/C(C)=C/CNC(=O)C[C@H]1C[C@H](C(=O)N2CCOCC2)[C@@]2(C)c3[nH]c4ccc(Cl)cc4c3CCN2C1=O | 3 | 1 | -19 | 0 | / | /

Bioassay records deposited in PubChem by several laboratories.
